High-throughput results: PubChem BioAssay, Sanford-Burnham Center for Chemical Genomics
SENP7 inh = blocks the human protease SENP7. Q9BQF6. recombinant SENP7, Z-RLRGG-aminoluciferin luminescence, 40 min. inhibition, % at 5 µM. hit rate 1.5% among 330,000;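 active = inhibition above about 50% at the single test dose, limit read from the data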;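 also: plate controls were DMSO with enzyme for no effect and no enzyme buffer wells for full effect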
Target sequence (Q9BQF6 706-1050 limits assumed): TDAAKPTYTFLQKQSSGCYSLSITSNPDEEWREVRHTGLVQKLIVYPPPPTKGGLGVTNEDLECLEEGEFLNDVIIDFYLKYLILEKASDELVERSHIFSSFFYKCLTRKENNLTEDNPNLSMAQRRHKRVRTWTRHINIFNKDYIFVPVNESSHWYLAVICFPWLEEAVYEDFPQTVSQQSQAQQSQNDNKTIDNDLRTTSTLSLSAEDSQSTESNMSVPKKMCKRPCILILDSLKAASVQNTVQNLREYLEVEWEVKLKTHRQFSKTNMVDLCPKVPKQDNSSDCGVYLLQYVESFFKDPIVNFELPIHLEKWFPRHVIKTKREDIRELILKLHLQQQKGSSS
UBC13 inh = inhibitors of human UBC13 polyubiquitin chain formation | TR-FRET | inhibition, % at 20 µM | hit rate 0.47% among 330,000 | AID 485273; in the data active = inhibition above about 45%, passing the limit was not always enough
Target sequence (P61088 whole entry, looked up): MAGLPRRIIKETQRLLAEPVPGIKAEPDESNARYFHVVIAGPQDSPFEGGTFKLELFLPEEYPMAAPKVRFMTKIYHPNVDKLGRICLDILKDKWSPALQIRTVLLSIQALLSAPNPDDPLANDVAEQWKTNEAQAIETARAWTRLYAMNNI
Apaf1 inhib = blocks human Apaf-1 apoptosome activity. O14727. inhibition, % at 20 µM. hit rate 0.71% among 330,000. reconstituted apoptosome caspase-3 activity, DEVD-Rh110 fluorescence; active = inhibition of at least 40% at 20 µM;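 also: plate controls were DMSO wells for no effect and DEVD-CHO caspase inhibitor wells for full effect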
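Assay system – apoptosome proteins · Medium – Hepes buffer, pH 7.5 · Also added – cytochrome c with DEVD-Rh110 · Timing – 30 min compound preincubation, 50 min activation, room temperature · Detection – Rh110 fluorescence, excitation 480 nm, emission 540 nm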
SENP8 block-1 = inhibitors of human SENP8 protease | Q96LD8 | hit rate 1.2% among 330,000 | inhibition, % at 10 µM | purified SENP8, Z-RLRGG-aminoluciferin cleavage, luminescence; in the data active = inhibition above about 50%
SENP8 block-2 = SENP8 (human) protease inhibition; inhibition, % at 20 µM; recombinant SENP8, Nedd8 substrate fluorescence; Q96LD8; hit rate 0.64% among 360,000; in the data active = inhibition mostly above about 40%, no sharp cut-off; inactive = mostly below about 27%
SENP6 block = inhibitors of human SENP6 protease; Q9GZR1; Recombinant SENP6 catalytic domain, aminoluciferin luminescence; inhibition, % at 10 µM; hit rate 1.8% among 330,000; AID 2599;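 active = inhibition above about 50% at the single tested dose, limit read from the data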;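 also: plate controls were DMSO wells with enzyme for no effect and DMSO wells lacking enzyme for full effect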
SENP8 conf = confirmation of human SENP8 protease inhibitors | shares compounds with SENP7 inh | Recombinant SENP8, Z-RLRGG-aminoluciferin luminescence, 60 min | inhibition, % at 12.5 µM | hit rate 40% among 6,200;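 active = mean inhibition across replicates above about 50%, limit read from the data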
SENP6 conf = human SENP6 inhibition, confirmed; recombinant SENP6, Z-RLRGG-aminoluciferin luminescence; shares compounds with SENP7 inh; inhibition, % at 12.5 µM; hit rate 58% among 6,200
SENP7 confirm = human SENP7 inhibition, confirmed. shares compounds with SENP7 inh. hit rate 69% among 6,200. AID 488917. recombinant SENP7, Z-RLRGG-aminoluciferin luminescence, 40 min. inhibition, % at 12.5 µM
Casp3 SENP sel = caspase-3 inhibition (SENP selectivity assay); shares compounds with SENP7 inh; purified caspase-3, Z-DEVD-aminoluciferin luminescence, 60 min; inhibition, % at 12.5 µM; hit rate 60% among 6,200;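 active = mean inhibition above about 50%, limit read from the data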;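 also: plate controls were enzyme with DMSO for no effect and wells without caspase-3 for full effect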
Target sequence (P42574 28-227 limits assumed): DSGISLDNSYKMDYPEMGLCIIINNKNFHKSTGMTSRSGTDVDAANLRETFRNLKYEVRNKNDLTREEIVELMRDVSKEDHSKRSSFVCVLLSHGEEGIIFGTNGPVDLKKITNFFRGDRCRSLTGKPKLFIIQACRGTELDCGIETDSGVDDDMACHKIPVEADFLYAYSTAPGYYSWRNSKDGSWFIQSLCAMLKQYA
Luc interf = interferes with luciferase luminescence in SENP counter-screen; shares compounds with SENP7 inh; Pre-incubated SENP8/Z-RLRGG-aminoluciferin, luciferase luminescence interference; inhibition, % at 12.5 µM; hit rate 39% among 6,200; AID 488919;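 active = mean inhibition above about 50% when retested at one dose, limit read from the data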;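 also: plate controls were DMSO wells with completed reaction for no effect and substrate without enzyme for full effect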
The depositor's hits bear a star; i = inactive; nt = no result shown. Most compounds without a hit are left out; they make up all but 3.1% or so of the library.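 The calls were made as follows, unless noted: active = mean inhibition above about 50% in the one-dose retest (limit read from the data); inactive = the rest.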

SMILES | SENP7 inh | UBC13 inh | Apaf1 inhib | SENP8 block-1 | SENP8 block-2 | SENP6 block | SENP8 conf | SENP6 conf | SENP7 confirm | Casp3 SENP sel | Luc interf
Cc1ccccc1N1Cc2ccccc2C1=O | nt | nt | nt | nt | 10 | nt | nt | nt | nt | nt | nt
Cc1nn(-c2ccccc2)c(C)c1C(=O)OCC(=O)Nc1ccccc1 | 81* | 0 | -8 | 75* | -1 | 83* | 77* | 76* | 94* | 83* | 74*
COc1cc(/C=C(/C#N)c2nc3ccccc3[nH]2)ccc1OCC(=O)Nc1ccccc1C | -2 | -21 | 2 | 11 | -266 | -9 | nt | nt | nt | nt | nt
O=C(Nc1ccc(Cl)cc1)Nc1ccccc1Sc1ncc([N+](=O)[O-])s1 | 95* | -12 | 4 | 96* | 24 | 99* | 100* | 101* | 104* | 100* | 39
O=C(COc1ccc2c3c(c(=O)oc2c1)CCC3)Nc1ccccn1 | 89* | 8 | -12 | 38 | -242 | 1 | 31 | 28 | 14 | 66* | 19
COCCNC(=O)C1CCCN(C(=O)COc2ccc(C(C)(C)C)cc2)CC1 (stereo not drawn) | nt | nt | nt | nt | 9 | nt | nt | nt | nt | nt | nt
O=C(NC1CCCCC1)C(c1ccc(C(F)(F)F)cc1)n1c(=O)c(-c2cc3ccccc3[nH]2)nc2ccccc21 (stereo not drawn) | nt | nt | nt | nt | -450 | nt | nt | nt | nt | nt | nt
Cn1c(-c2ccc(Br)o2)nc2cc(Br)ccc21 | 83* | -5 | 13 | 85* | -33 | 95* | 8 | 90* | 91* | 89* | 38
N#Cc1c([N+](=O)[O-])cc([N+](=O)[O-])cc1S(=O)(=O)Cc1ccccc1 | 3 | 16 | 20 | -6 | 18 | 4 | nt | nt | nt | nt | nt
C(=N\Nc1nc2ccccc2[nH]1)/c1cccs1 | 62* | -16 | 19 | 59* | -24 | 86* | 57* | 54* | 67* | 52* | 65*
O=C(Nc1ccc(NC(=O)C2CC2)nc1)c1cnccn1 | 5 | -4 | -14 | 3 | 8 | -15 | nt | nt | nt | nt | nt
CSc1cccc(NC(=O)/C=C/c2ccccc2)c1 | 49 | -11 | 11 | 16 | 15 | 51* | 57* | 54* | 81* | 28 | 65*
Cc1ccc(C(=O)Cc2nc3ccccc3[nH]2)cc1 | 4 | 10 | -1 | -2 | -3 | -20 | nt | nt | nt | nt | nt
COc1cc(OC)cc(C(=O)Nn2c(C)nc3ccccc3c2=O)c1 | 0 | -9 | -3 | -6 | 13 | -3 | nt | nt | nt | nt | nt
Cc1ccc2oc3nc(C)c(C(=O)O)cc3c(=O)c2c1 | 92* | 7 | -3 | 81* | -494 | 88* | 6 | 44 | 68* | 80* | 56*
Cc1ccc(C(=O)Nc2ccc3c(c2)OCO3)cc1S(=O)(=O)N1CCCC1 | -10 | -2 | 14 | -9 | 21 | -20 | nt | nt | nt | nt | nt
Cc1ccc(C(=O)Nc2nc(C)c(C)s2)o1 | 79* | -3 | 1 | 58* | -49 | 74* | 7 | 72* | 92* | 91* | 75*
CC(C)C[C@H]1CN(CCCC[C@@H]2CNC(=O)C(=O)N2Cc2ccccc2)C(=O)C(=O)N1Cc1ccccc1 | nt | nt | nt | nt | 2 | nt | nt | nt | nt | nt | nt
Cc1ccc(N=Cc2sc(O)c3ccccc23)cc1 | 76* | -28 | 22 | 86* | -60 | 68* | 90* | 92* | 100* | 74* | 47
O=C(COC(=O)COc1ccccc1)Nc1ncc([N+](=O)[O-])s1 | 76* | -18 | -2 | 88* | 13 | 91* | 90* | 89* | 99* | 92* | 90*
Cc1cc(F)ccc1C(O)c1ncc(-c2cccc(F)c2)[nH]1 (stereo not drawn) | nt | nt | nt | nt | 21 | nt | nt | nt | nt | nt | nt
O=c1cc(-c2ccc(O)c(O)c2)oc2cc(O)c(C3OC(CO)C(O)C(O)C3O)c(O)c12 (stereo not drawn) | -3 | -14 | -9 | -6 | 1 | -6 | nt | nt | nt | nt | nt
Cc1ccc(OCc2nc3ccccc3[nH]2)cc1 | 68* | -4 | -2 | 61* | 4 | 45 | 52* | 53* | 78* | 70* | 61*
C=CCn1nc(C(=O)Nc2ccc(OC)cc2)cc1-c1sc(NC(=O)c2ccccc2)nc1C | nt | nt | nt | nt | -57 | nt | nt | nt | nt | nt | nt
Cc1ccc(C(=O)Nc2cc(Cl)ccc2OC(=O)c2ccc(C)cc2)cc1 | 33 | -3 | 10 | 10 | nt | 32 | nt | nt | nt | nt | nt
SMILES | SENP7 inh | UBC13 inh | Apaf1 inhib | SENP8 block-1 | SENP8 block-2 | SENP6 block | SENP8 conf | SENP6 conf | SENP7 confirm | Casp3 SENP sel | Luc interf
Cc1ccc(NC(=O)c2ccccc2SCC(=O)N2CCCC2)cc1S(=O)(=O)N(C)C | -16 | 26 | 8 | 0 | -53 | 0 | nt | nt | nt | nt | nt
Cc1nc2sccn2c(=O)c1S(=O)(=O)N1CCN(c2ccccc2F)CC1 | nt | nt | nt | nt | 5 | nt | nt | nt | nt | nt | nt
CCN(CC)c1ccc(/C=N/NC(=O)c2ccoc2C)cc1 | 101* | -6 | 9 | 95* | -437 | 97* | 97* | 100* | 103* | 98* | 83*
[O-][n+]1ccccc1/C=C/c1ccccc1 | 12 | -13 | -10 | -2 | -252 | -21 | nt | nt | nt | nt | nt
CN(C)c1ccc(C=c2c3ccccc3n3c2c2ccccc2[n+]3C)cc1 | nt | nt | nt | nt | -470 | nt | nt | nt | nt | nt | nt
Nc1nn2cc(-c3ccccc3)nc2c2ccccc12 | 69* | 17 | -2 | 56* | -403 | 33 | 78* | 76* | 91* | 73* | 74*
CCc1cc(C(=O)Nc2ccccc2)cs1 | 75* | -11 | 2 | 52* | 5 | 67* | 64* | 66* | 92* | 81* | 77*
CCCCNC(=O)c1nc(C2CCN(S(=O)(=O)c3c(OC)cccc3OC)CC2)oc1-c1ccccc1 | nt | nt | nt | nt | 3 | nt | nt | nt | nt | nt | nt
Cc1csc2nc(CSc3nc4ccccc4o3)c(Br)n12 | -1 | 9 | 15 | 16 | 14 | 56* | 29 | 30 | 55* | 20 | 12
c1ccc2[nH]c(-c3ccc4c(c3)OCO4)nc2c1 | 97* | -2 | -6 | 93* | -134 | 96* | 96* | 97* | 102* | 97* | 96*
Cc1oc2c(c1C(=O)c1ccccc1)C(=O)C(=O)c1ccccc1-2 | 42 | -145 | 91* | 65* | 99* | 83* | -4 | 72* | 49 | 5 | -1
CCNC(=S)NNC(=O)c1cc(-c2ccc(OCC)cc2)nc2ccccc12 | 95* | -14 | -6 | 94* | -280 | 94* | 98* | 98* | 102* | 98* | 46
CCCCCCN1C[C@H](n2cc(-c3ccc(F)cc3)nn2)[C@@H](O)C[C@@H]1c1ccc(Cl)cc1 | nt | nt | nt | nt | 0 | nt | nt | nt | nt | nt | nt
CCOC(=O)C1CCCN(C(=O)c2cc(F)ccc2C)CC1 (stereo not drawn) | nt | nt | nt | nt | 17 | nt | nt | nt | nt | nt | nt
Cc1cc[n+](C2=C([O-])c3ccccc3C(=O)/C2=N\S(=O)(=O)c2cccs2)cc1C | 16 | -111 | 31 | 39 | 29 | 60* | 18 | 30 | 11 | 1 | 3
